From ChEMBL document CHEMBL1255304, “In vitro phenotypic susceptibility of human immunodeficiency virus type 2 clinical isolates to protease inhibitors” (Antimicrob Agents Chemother, 2008)

How the values were obtained:
[1] = system: Human immunodeficiency virus 2; experiment: Antiviral activity against HIV 2 subtype H expressing 10I-34E-40P-41Y-60H-63N-70T-73G-82F-89L-92E protease gene sequence from HIV2 infected patient plasma and PBMC obtained at T1 during compound treatment measured after 13 months; format: functional, organism-based; conditions: Human immunodeficiency virus 2, subtype H
In short: (§1)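 Virus isolated by PBMC coculture from patient samples taken before (T0) or during (T1, T2) protease inhibitor exposure, with protease genes sequenced from plasma and PBMC isolates. Susceptibility was tested in the ANRS PBMC assay, and the 50% inhibitory concentration (IC50) was reported.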

[2] = system: Human immunodeficiency virus 2; experiment: Antiviral activity against HIV 2 subtype A clinical isolate expressing 14H-17D-43T-68N/D protease gene sequence from HIV2 infected patient plasma and PBMC obtained before compound treatment measured after 13 months; format: functional, organism-based; conditions: Human immunodeficiency virus 2, subtype A; in short: as §1
[3] = system: Human immunodeficiency virus 2; experiment: Antiviral activity against HIV 2 subtype A clinical isolate expressing 5L/F-14Y/H-17G/D-43T-54I/M-62V/A-70R/K-71I protease gene sequence from HIV2 infected patient plasma and PBMC obtained at T1 during compound treatment measured after 13 months; format: functional, organism-based; conditions: Human immunodeficiency virus 2, subtype A; in short: as §1
[4] = system: Human immunodeficiency virus 2; experiment: Antiviral activity against HIV 2 subtype A clinical isolate expressing 14H-60K/N-65E protease gene sequence from HIV2 infected patient plasma and PBMC obtained before compound treatment measured after 13 months; format: functional, organism-based; conditions: Human immunodeficiency virus 2, subtype A; in short: as §1
[5] = system: Human immunodeficiency virus 2; experiment: Antiviral activity against HIV 2 subtype A clinical isolate expressing 54M-65E-71I-74N-90M protease gene sequence from HIV2 infected patient plasma and PBMC obtained at T1 during compound treatment measured after 13 months; format: functional, organism-based; conditions: Human immunodeficiency virus 2, subtype A; in short: as §1
[6] = system: Human immunodeficiency virus 2; experiment: Antiviral activity against HIV 2 subtype A clinical isolate expressing 10I-17D-40D-43I-46V-66V/A-70R/K protease gene sequence from HIV2 infected patient plasma and PBMC obtained before compound treatment measured after 13 months; format: functional, organism-based; conditions: Human immunodeficiency virus 2, subtype A; in short: as §1
[7] = system: Human immunodeficiency virus 2; experiment: Antiviral activity against HIV 2 subtype A clinical isolate expressing 10I-17D-40D-43I-45K/R-46V-54M-64I/V-69K/R-71V/I-90M protease gene sequence from HIV2 infected patient plasma and PBMC obtained at T1 during compound treatment measured after 13 months; format: functional, organism-based; conditions: Human immunodeficiency virus 2, subtype A; in short: as §1
[8] = system: Human immunodeficiency virus 2; experiment: Antiviral activity against HIV 2 subtype A clinical isolate expressing 14H-40D-70K-72R/K-91T/S protease gene sequence from HIV2 infected patient plasma and PBMC obtained before compound treatment measured after 13 months; format: functional, organism-based; conditions: Human immunodeficiency virus 2, subtype A; in short: as §1
[9] = system: Human immunodeficiency virus 2; experiment: Antiviral activity against HIV 2 subtype A clinical isolate expressing 10I-40D-43I-70K-82F-84V-85L-89V-90M-91T/L-98N/K protease gene sequence from HIV2 infected patient plasma and PBMC obtained at T1 during compound treatment measured after 13 months; format: functional, organism-based; conditions: Human immunodeficiency virus 2, subtype A; in short: as §1
[10] = system: Human immunodeficiency virus 2; experiment: Antiviral activity against HIV 2 subtype A clinical isolate expressing 10V/I-40D-43I-56V-70K-82F-84V-89V-90M protease gene sequence from HIV2 infected patient plasma and PBMC obtained at T2 during compound treatment measured after 3 months; format: functional, organism-based; conditions: Human immunodeficiency virus 2, subtype A; in short: as §1
[11] = system: Human immunodeficiency virus 2; experiment: Antiviral activity against HIV 2 subtype B clinical isolate expressing 14Y-61N-99L protease gene sequence from HIV2 infected patient plasma and PBMC obtained before compound treatment measured after 13 months; format: functional, organism-based; conditions: Human immunodeficiency virus 2, subtype B\r\n; in short: as §1
[12] = system: Human immunodeficiency virus 2; experiment: Antiviral activity against HIV 2 subtype B clinical isolate expressing 14Y-19P-33I-61N-71I-75M-84V-90M protease gene sequence from HIV2 infected patient plasma and PBMC obtained at T1 during compound treatment measured after 13 months; format: functional, organism-based; conditions: Human immunodeficiency virus 2, subtype B\r\n; in short: as §1
[13] = system: Human immunodeficiency virus 2; experiment: Antiviral activity against HIV 2 subtype B clinical isolate expressing 14Y-19P-61N-64V-71I-90M-95I protease gene sequence from HIV2 infected patient plasma and PBMC obtained at T2 during compound treatment measured after 3 months; format: functional, organism-based; conditions: Human immunodeficiency virus 2, subtype B\r\n; in short: as §1
[14] = system: Human immunodeficiency virus 2; experiment: Antiviral activity against HIV 2 subtype B clinical isolate expressing 12T-14Y-19P-40N-41D-61N-62I-96S-99L protease gene sequence from HIV2 infected patient plasma and PBMC obtained before compound treatment measured after 13 months; format: functional, organism-based; conditions: Human immunodeficiency virus 2, subtype B\r\n; in short: as §1
[15] = system: Human immunodeficiency virus 2; experiment: Antiviral activity against HIV 2 subtype B clinical isolate expressing 12Q-14R-17G/D-19P-61N-62I-92A protease gene sequence from HIV2 infected patient plasma and PBMC obtained before compound treatment measured after 13 months; format: functional, organism-based; conditions: Human immunodeficiency virus 2, subtype B\r\n; in short: as §1
[16] = system: Human immunodeficiency virus 2; experiment: Antiviral activity against Human immunodeficiency virus type 2 (ISOLATE ROD) after 13 months; format: functional, organism-based; conditions: Human immunodeficiency virus 2, ISOLATE ROD
In short: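 Reference strain ROD was tested in the ANRS PBMC assay alongside the clinical isolates, and the 50% inhibitory concentration (IC50) was reported.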

[17] = Antiviral activity against Human immunodeficiency virus type 1 (BRU ISOLATE) after […]; format: functional; conditions: Human immunodeficiency virus 1
[18] = system: Human immunodeficiency virus 2; experiment: Antiviral activity against HIV 2 subtype H expressing 10I-40P-41Y-60H-63N-70T-73G-89L-92E protease gene sequence from HIV2 infected patient plasma and PBMC obtained before compound treatment measured after 13 months; format: functional, organism-based; conditions: Human immunodeficiency virus 2, subtype H; in short: as §1

SMILES	IC50 [1]	IC90 [1]	IC50 [2]	IC90 [2]	IC50 [3]	IC50 [4]	IC90 [4]	IC50 [5]	IC90 [5]	IC50 [6]	IC90 [6]	IC50 [7]	IC90 [7]	IC50 [8]	IC90 [8]	IC50 [9]	IC90 [9]	IC50 [10]	IC90 [10]	IC50 [11]	also measured
COC(=O)N[C@H](C(=O)N[C@@H](Cc1ccccc1)[C@@H](O)CN(Cc1ccc(-c2ccccn2)cc1)NC(=O)[C@@H](NC(=O)OC)C(C)(C)C)C(C)(C)C [ATAZANAVIR]	1.9 µM	15 µM	0.07 µM	0.2 µM	0.3 µM	0.04 µM	0.3 µM	0.4 µM	1.8 µM	0.1 µM	0.3 µM	0.2 µM	1.8 µM	0.04 µM	0.2 µM	0.04 µM	1.3 µM	0.4 µM	3 µM	0.06 µM	IC90 [3]: 2.1 µM; IC90 [11]: 0.3 µM; IC50 [12]: 2.2 µM; IC90 [12]: 17 µM; IC50 [13]: 0.2 µM; IC90 [13]: 1.4 µM; IC50 [14]: 0.2 µM; IC90 [14]: 0.4 µM; IC50 [15]: 0.03 µM; IC90 [15]: 0.3 µM; IC50 [16]: 0.03 µM; IC90 [16]: 0.1 µM; IC50 [17]: 0.007 µM; IC90 [17]: 0.03 µM; IC50 [18]: 0.1 µM; IC90 [18]: 0.5 µM
CC(C)CN(C[C@@H](O)[C@H](Cc1ccccc1)NC(=O)O[C@H]1CO[C@H]2OCC[C@H]21)S(=O)(=O)c1ccc(N)cc1 [DARUNAVIR]	0.9 µM	4.7 µM	0.009 µM	0.03 µM	0.6 µM	0.01 µM	0.03 µM	0.2 µM	1.4 µM	0.004 µM	0.03 µM	0.8 µM	3 µM	0.004 µM	0.02 µM	0.5 µM	2.4 µM	1 µM	8.1 µM	0.002 µM	IC90 [3]: 7.3 µM; IC90 [11]: 0.01 µM; IC50 [12]: 0.5 µM; IC90 [12]: 3.9 µM; IC50 [13]: 0.7 µM; IC90 [13]: 5.1 µM; IC50 [14]: 0.004 µM; IC90 [14]: 0.02 µM; IC50 [15]: 0.01 µM; IC90 [15]: 0.05 µM; IC50 [16]: 0.005 µM; IC90 [16]: 0.02 µM; IC50 [17]: 0.004 µM; IC90 [17]: 0.009 µM; IC50 [18]: 0.004 µM; IC90 [18]: 0.04 µM
CC(C)(C)NC(=O)[C@@H]1CN(Cc2cccnc2)CCN1C[C@@H](O)C[C@@H](Cc1ccccc1)C(=O)N[C@H]1c2ccccc2C[C@H]1O [INDINAVIR]	12 µM	99 µM	< 0.01 µM	< 0.01 µM	18 µM	0.03 µM	0.4 µM	10 µM	82 µM	0.004 µM	0.1 µM	0.2 µM	3.1 µM	0.02 µM	0.4 µM	6.4 µM	51 µM	11 µM	90 µM	0.1 µM	IC90 [11]: 0.6 µM; IC50 [12]: 3.8 µM; IC90 [12]: 30 µM; IC50 [13]: 12 µM; IC90 [13]: 95 µM; IC50 [14]: 0.004 µM; IC90 [14]: 0.02 µM; IC50 [15]: 0.4 µM; IC90 [15]: 2.6 µM; IC50 [16]: 0.03 µM; IC90 [16]: 0.3 µM; IC50 [17]: 0.005 µM; IC90 [17]: 0.04 µM; IC50 [18]: 0.02 µM; IC90 [18]: 0.5 µM
